Compound activity as filed in PubChem.
An excerpt weighted towards active compounds, which were near 3.5% of everything screened.
RGS4 act – RGS4 potentiators or activators, primary screen, cell-based, HEK293 M3R inducible RGS4, calcium flux | B-score at 10 µM | carbachol calcium flux Fluo4; hits give low values | AID 463111, 2010 | 310,000 compounds, 0.92% hits;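 active = B-score of the integrated calcium signal more than 4 SD below the library mean, with starting fluorescence not abnormally high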;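 also: negative B-score means reduced calcium response which marks RGS4 activation or potentiation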
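test system = HEK293 cells with stable M3R and inducible RGS4 | schedule = recording 10 s baseline at 1 Hz, 100 s post-agonist | technique = Fluo4-AM (2 µM) calcium-flux fluorescence, kinetic read | measure = Agonist-evoked peak-minus-minimum fluorescence over baseline, integrated ratio, B score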
RGS4 block – RGS4 inhibitors, primary screen, cell-based, HEK293 M3R inducible RGS4, calcium flux | B-score at 10 µM | 310,000 compounds, 0.45% hits | Regulator of G-protein signaling 4 (Homo sapiens), P49798 | Fluo-4 calcium flux; hits give high values; triggered by carbachol at its EC20;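 active = B-score, a plate-corrected calcium signal, over three deviations above library mean, with baseline fluorescence within five deviations of library mean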;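 also: RGS4 expression induced by doxycycline in cells with stable M3 receptor; B-score is computed from the integrated fluorescence ratio over baseline after carbachol; higher B-score means a larger calcium signal and so more RGS4 inhibition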
Target sequence (P49798 whole entry, looked up): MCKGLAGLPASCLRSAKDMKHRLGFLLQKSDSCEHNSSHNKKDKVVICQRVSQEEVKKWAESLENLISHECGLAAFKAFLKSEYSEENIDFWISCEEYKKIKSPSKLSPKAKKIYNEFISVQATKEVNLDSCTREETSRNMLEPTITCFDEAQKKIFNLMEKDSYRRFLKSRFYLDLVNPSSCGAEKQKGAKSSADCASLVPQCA
MrgX1 ag – agonists of human MrgX1 receptor, primary screen, HEK293 cells, Fluo-4 calcium flux | 310,000 compounds, 0.44% hits | Fluo-4 calcium fluorescence, agonist mode; hits give high values | Mas-related G-protein coupled receptor member X1 (Homo sapiens), Q96LB2 | AID 588627, 2011 | B-score at 10 µM;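 active = calcium response B-score plate-corrected fluorescence ratio at least 3 library SD, with starting fluorescence B-score inside 5 SD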
Target sequence (Q96LB2 whole entry, looked up): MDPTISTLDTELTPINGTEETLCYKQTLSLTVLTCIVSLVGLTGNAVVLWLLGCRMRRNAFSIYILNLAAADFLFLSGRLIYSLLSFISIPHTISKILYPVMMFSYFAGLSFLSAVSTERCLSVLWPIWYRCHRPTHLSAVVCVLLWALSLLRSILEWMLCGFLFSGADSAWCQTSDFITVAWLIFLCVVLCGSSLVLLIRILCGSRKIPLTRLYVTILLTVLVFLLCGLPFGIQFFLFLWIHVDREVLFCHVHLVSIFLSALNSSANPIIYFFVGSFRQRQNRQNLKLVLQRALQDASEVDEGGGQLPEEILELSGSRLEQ
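Material: MrgX1-expressing HEK293 cells / Dosing: compound as first of three additions / Incubation: overnight seeding, then 1 h dark dye loading / Signal: Fluo-4 NW calcium fluorescence / Evaluation: B-scored fluorescence response ratio / Benchmarks: positive and negative control wells on each plate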
MrgX1 antag – antagonists of human MrgX1 receptor, primary screen, HEK293 cells, Fluo-4 calcium flux. Mas-related G-protein coupled receptor member X1 (Homo sapiens), Q96LB2. BAM8-22 antagonism; hits give low values. B-score at 10 µM. 310,000 compounds, 1.3% hits. AID 588676, 2011;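 active = calcium-response B-score plate-corrected more than 3 library SD below zero, starting fluorescence within 5 deviations, no agonist response on first addition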;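 also: peak minus trough fluorescence over baseline after final BAM8-22 challenge near maximal dose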
MrgX1 PAM – positive allosteric modulators of MrgX1, primary screen, HEK293 cells, Fluo-4 calcium flux | Mas-related G-protein coupled receptor member X1 (Homo sapiens), Q96LB2 | 310,000 compounds, 0.63% hits | AID 588675, 2011 | FDSS; hits give high values | B-score at 10 µM;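 active = plate-corrected calcium response at least 3 library SD above typical, normal starting fluorescence, not activating the receptor alone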;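 also: compound read alongside a low EC10 to EC30 dose of BAM8-22 agonist; peak minus trough fluorescence over baseline measured at the second addition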
RGS4 inh valid – enhanced carbachol calcium response, M3R/RGS4 cells, RGS4 inhibitor project, cell-based, validation screen, HEK293 M3R/RGS4, calcium flux; calcium response, % at 10 µM; 1,700 compounds, 65% hits; carbachol calcium Fluo-4 fluorescence; carbachol added at its EC20; 0 = buffer wells, 100 = carbachol control; shares compounds with RGS4 block; AID 492999, 2010;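 active = duplicate-averaged calcium response above the buffer-only control mean plus 5 SD of those controls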;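 also: integrated fluorescence ratio F max minus min over baseline F0; higher response in RGS4-induced cells means RGS4 inhibition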
RGS4 uninduced – carbachol calcium response in non-induced M3R cells, confirmation, counter-screen for RGS4 inhibitor project, cell-based, HEK293 M3R; shares compounds with RGS4 block; carbachol calcium Fluo-4; submaximal (EC20) carbachol stimulus; buffer wells 0%, carbachol control wells 100%; activity (percent), % at 10 µM; 1,900 compounds, 20% hits; AID 493000, 2010; call rule not given here;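 also: RGS4 induction absent so cells express M3R without RGS4; higher means more calcium signal and flags a non-specific hit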
M3R basal Ca ctr – second counter-screen for RGS4 inhibitors: non-induced cells without carbachol. HEK293 M3R/RGS4 non-induced, Fluo-4 calcium, no carbachol; normalised: buffer wells 0%, carbachol wells 100%. 1,900 compounds, 22% hits. shares compounds with RGS4 block. calcium response (agonist-mode artifact), % at 10 µM. AID 493001;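 active = duplicate-averaged calcium rise in uninduced cells above buffer wells' mean plus 5 SD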
Active calls of the source: *.

Screening COc1ccc(C(=O)c2cn[nH]c2-c2cc(Cl)ccc2O)cc1 returned RGS4 act inactive, RGS4 block inactive, MrgX1 ag inactive, MrgX1 antag inactive and MrgX1 PAM inactive.
For CC1=NN(c2ccc(C)cc2C)C(=O)C1C(c1ccccc1)C1C(=O)N(c2ccc(C)cc2C)N=C1C (stereo not given) the results were RGS4 act inactive, RGS4 block inactive, MrgX1 ag inactive, MrgX1 antag inactive and MrgX1 PAM inactive.
Screening Nc1nc(Nc2cccc(Cl)c2)nc(NCc2ccco2)c1[N+](=O)[O-] returned RGS4 act inactive, RGS4 block 17*, MrgX1 ag inactive, MrgX1 antag inactive, MrgX1 PAM inactive, RGS4 inh valid 11%*, RGS4 uninduced inactive and M3R basal Ca ctr inactive.
CN(CC(=O)Nc1ccc(Cl)cc1)C(=O)Cc1c(F)cccc1Cl was read as RGS4 act inactive, RGS4 block inactive, MrgX1 ag inactive, MrgX1 antag inactive and MrgX1 PAM inactive.
For O=C(CN(Cc1ccc(Cl)c(Cl)c1)S(=O)(=O)c1ccccc1)N/N=C\c1ccc2c(c1)OCO2 the results were RGS4 act inactive, RGS4 block 6.7*, MrgX1 ag inactive, MrgX1 antag inactive, MrgX1 PAM inactive, RGS4 inh valid 18%*, RGS4 uninduced inactive and M3R basal Ca ctr inactive.
COc1ccc(O)c(-c2cc(-c3ccccc3[N+](=O)[O-])[nH]n2)c1 was read as RGS4 act inactive, RGS4 block 6.4*, MrgX1 ag inactive, MrgX1 antag inactive, MrgX1 PAM inactive, RGS4 inh valid 9.5%*, RGS4 uninduced inactive and M3R basal Ca ctr inactive.
`CC(=O)C1=C(S(=O)(=O)c2ccc(C)cc2)CS(=O)(=O)C1` gave RGS4 act inactive, RGS4 block 26*, RGS4 inh valid 40%*, RGS4 uninduced inactive and M3R basal Ca ctr inactive.
Screening CCNC(=S)N/N=C/c1sccc1C returned RGS4 act inactive, RGS4 block inactive, MrgX1 ag inactive, MrgX1 antag inactive and MrgX1 PAM inactive.
Screening O=C(COC(=O)c1ccccc1NCCO)Nc1cccc(S(=O)(=O)NC2=NCCCCC2)c1 returned RGS4 act inactive, RGS4 block inactive, MrgX1 ag inactive, MrgX1 antag inactive and MrgX1 PAM inactive.
CCOc1ccc(-c2nc[nH]c2[N+](=O)[O-])cc1 was read as RGS4 act inactive, RGS4 block inactive, MrgX1 ag inactive, MrgX1 antag inactive and MrgX1 PAM inactive.
COc1ccc(CNC(=O)Cn2nnc(-c3ccc(NC(=O)C4CCCCC4)cc3)n2)cc1 was read as RGS4 act inactive, RGS4 block inactive, MrgX1 ag inactive, MrgX1 antag inactive and MrgX1 PAM inactive.
Screening COc1cc2cc(/C=C/C(=O)c3ccco3)c(Cl)nc2cc1OC returned RGS4 act inactive, RGS4 block 8.1*, MrgX1 ag inactive, MrgX1 antag inactive, MrgX1 PAM inactive, RGS4 inh valid 16%*, RGS4 uninduced inactive and M3R basal Ca ctr 20%*.
`CC(C)OC(=O)c1ccc(NC(=O)c2ccco2)cc1` gave RGS4 act inactive, RGS4 block inactive, MrgX1 ag inactive, MrgX1 antag inactive and MrgX1 PAM inactive.
For O=C(Nc1cc2c3c(c1)CC(=O)N3CCC2)c1ccccc1Br the results were RGS4 act inactive, RGS4 block inactive, MrgX1 ag inactive, MrgX1 antag inactive and MrgX1 PAM inactive.
For CCc1ccc(N2CC(C(=O)Nc3ccc(F)cc3)CC2=O)cc1 (stereo not given) the results were RGS4 act inactive, RGS4 block inactive, MrgX1 ag inactive, MrgX1 antag inactive and MrgX1 PAM inactive.
For CCOC(=O)/C(=C/c1ccc(OC(=O)c2ccccc2)cc1)C(C)=O the results were RGS4 act inactive, RGS4 block inactive, MrgX1 ag inactive, MrgX1 antag inactive, MrgX1 PAM inactive, RGS4 uninduced inactive and M3R basal Ca ctr 8.5%*.
Screening Cc1ccc(C(C2=C(O)CC(C)(C)CC2=O)C2C(=O)CC(C)(C)CC2=O)o1 (stereo not given) returned RGS4 act inactive, RGS4 block 9.3*, MrgX1 ag inactive, MrgX1 antag inactive, MrgX1 PAM inactive, RGS4 inh valid 16%*, RGS4 uninduced inactive and M3R basal Ca ctr inactive.
Screening CCOc1ccc(N(CC(=O)NCCc2ccccc2)C(=O)CCC(=O)Nc2cc(C)ccn2)cc1 returned RGS4 act inactive, RGS4 block inactive, MrgX1 ag inactive, MrgX1 antag inactive and MrgX1 PAM inactive.
Cc1cccc(N2C(=O)/C(=C/c3cccnc3)SC2=S)c1 was read as RGS4 act inactive, RGS4 block 4.9*, MrgX1 ag inactive, MrgX1 antag inactive, MrgX1 PAM inactive, RGS4 inh valid 19%*, RGS4 uninduced 42%* and M3R basal Ca ctr inactive.
For COC(=O)N1CCCc2cc(C)ccc21 the results were RGS4 act inactive, RGS4 block inactive, MrgX1 ag inactive, MrgX1 antag inactive and MrgX1 PAM inactive.
For Cn1c(=O)c2c(SCC(=O)Nc3ccccc3F)nc(-c3ccccc3F)nc2n(C)c1=O the results were RGS4 act inactive, RGS4 block inactive, MrgX1 ag inactive, MrgX1 antag inactive and MrgX1 PAM inactive.
`O=C(CN1C(=O)/C(=C/c2ccccc2)Sc2ccccc21)NCCCN1CCOCC1` gave RGS4 act inactive, RGS4 block inactive, MrgX1 ag inactive, MrgX1 antag inactive and MrgX1 PAM inactive.
